# Tests used:
# Format in all cases: functional
# Plasmodium berghei [1] = test: Antimalarial activity as 60-day survivors in infected mice (Mus musculus) after single 320mg/kg subcutaneous dose 72 hr post infection
# Summary of the method: (§1)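 Mice were infected with a normal drug-sensitive Plasmodium berghei strain. At 72 h postinfection each received one subcutaneous dose of compound dissolved or suspended in peanut oil, in five-mouse groups per dose. The read-out was the number of mice alive at 60 days postinfection, which were scored as cured.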
# Plasmodium berghei [2] = test: Change in mean survival time for control (average 6.2 days) versus treated mice (Mus musculus) 72 hrs after 160 mg/kg subcutaneous dose
# Plasmodium berghei [3] = test: Antimalarial activity as 60-day survivors in Plasmodium berghei infected mice (Mus musculus) after single 160mg/kg subcutaneous dose 72 hr post infection; summary of the method: as §1
# Plasmodium berghei [4] = test: Change in mean survival time for control (average 6.2 days) versus treated mice (Mus musculus) 72 hrs after 5 mg/kg subcutaneous dose
# Plasmodium berghei [5] = test: Change in mean survival time for control (average of 6.2 days) versus treated mice (Mus musculus) 72 hrs after 80 mg/kg subcutaneous dose
# Plasmodium berghei [6] = test: Change in mean survival time for control (average 6.2 days) versus treated mice (Mus musculus) 72 hrs after 640 mg/kg subcutaneous dose
# Plasmodium berghei [7] = test: Change in mean survival time for control (average 6.2 days) versus treated mice (Mus musculus) 72 hrs after […] subcutaneous dose
# Mus musculus [8] = test: Antimalarial activity, administered as a single subcutaneous dose of 640 mg/kg, 72 hrs post infection measured as number of mice (Mus musculus) surviving at 60 days post infection; summary of the method: as §1
# Plasmodium berghei [9] = test: Change in mean survival time for control (average 6.2 days) versus treated mice (Mus musculus) 72 hrs after […] subcutaneous dose
# Plasmodium berghei [10] = test: Change in mean survival time for control (average 6.2 days) versus treated mice (Mus musculus) 72 hrs after 20 mg/kg subcutaneous dose
# Plasmodium berghei [11] = test: Change in mean survival time for control (average 6.2 days) versus treated mice (Mus musculus) 72 hrs after 320 mg/kg subcutaneous dose
# Plasmodium berghei [12] = test: Difference in mean survival time in mice (Mus musculus) (control = 6.2 days) after single 40mg/kg subcutaneous dose 72hr post infection
# Mus musculus [13] = test: Antimalarial activity, administered as a single subcutaneous dose of 40 mg/kg, 72 hrs post infection measured as number of mice (Mus musculus) surviving at 60 days post infection; summary of the method: as §1
# Plasmodium berghei [14] = test: Change in mean survival time for control (average 6.2 days) versus treated mice (Mus musculus) 72 hrs after 10 mg/kg subcutaneous dose
# Mus musculus [15] = test: Antimalarial activity, administered as a single subcutaneous dose of 80 mg/kg, 72 hrs post infection measured as number of mice (Mus musculus) surviving at 60 days post infection; summary of the method: as §1
# Plasmodium berghei [16] = test: Antimalarial activity in primary screen
# Plasmodium berghei [17] = test: Antimalarial activity as 60-day survivors in infected mice (Mus musculus) after single 20 mg/kg subcutaneous dose 72hr post infection; summary of the method: as §1
Compound,No. of mice cured (Plasmodium berghei [1]),Delta MST (Plasmodium berghei [2]) [days],No. of mice cured (Plasmodium berghei [3]),Delta MST (Plasmodium berghei [4]) [days],Delta MST (Plasmodium berghei [5]) [days],Delta MST (Plasmodium berghei [6]) [days],Delta MST (Plasmodium berghei [7]) [days],No. of mice cured (Mus musculus [8]),Delta MST (Plasmodium berghei [9]) [days],Delta MST (Plasmodium berghei [10]) [days],Delta MST (Plasmodium berghei [11]) [days],Delta MST (Plasmodium berghei [12]) [days],No. of mice cured (Mus musculus [13]),Delta MST (Plasmodium berghei [14]) [days],No. of mice cured (Mus musculus [15]),ED30 (Plasmodium berghei [16]) [mg/kg],No. of mice cured (Plasmodium berghei [17])
CCCN(CCC)Cc1cc(Nc2ccnc3cc(Cl)ccc23)cc(-c2ccc(Cl)cc2)c1O,4,26.6,2,3.8,27.6,18.1,0.8,3,0.4,11.2,29.6,24.4,1,6.8,3,,
CCN(CC)Cc1cc(Nc2ccnc3cc(Cl)ccc23)cc(-c2ccncc2)c1O,1,21.7,1,1.9,11.5,25,0.5,2,-0.1,5.5,21.2,9.3,,2.1,1,89,
CCN(CC)Cc1cc(Nc2ccnc3cc(Cl)ccc23)cc(-c2ccccc2C(F)(F)F)c1O,4,,5,1.1,25.5,20.7,-0.3,4,0.3,12.5,30.7,18.5,1,3.1,1,34.7,
CCCCN(CCCC)Cc1cc(Nc2ccnc3cc(Cl)ccc23)cc(-c2ccc(Cl)cc2)c1O,,17,,0.2,12.6,34.4,0.2,3,0.4,4.6,24,8.2,,2,,,
CCN(CC)Cc1cc(Nc2ccnc3cc(Cl)ccc23)cc(-c2ccc(O)cc2)c1O,2,6.8,,,4.8,4.1,,1,,-0.2,3.8,0.8,,,,320,
CCN(CC)Cc1cc(Nc2ccnc3cc(Cl)ccc23)cc(-c2ccccc2Cl)c1O,4,41.9,4,4.7,,,0.3,5,0.7,17.2,41.9,,5,14.7,5,15.3,2
CCN(CC)Cc1cc(Nc2ccnc3cc(Cl)ccc23)cc(-c2cccc3ccccc23)c1O,1,6.6,,-0.3,5.8,8.1,-0.1,2,0.1,0.3,11.2,2.3,,0.7,,4200,
CC(C)(C)NCc1cc(Nc2ccnc3cc(Cl)ccc23)cc(-c2ccc(Cl)c(Cl)c2)c1O,3,13.4,4,6.1,30.4,16.4,0.1,4,0.7,10.5,14.4,27.4,2,9.7,4,,1
CCN(CC)Cc1cc(Nc2ccnc3cc(Cl)ccc23)cc(-c2c(F)cccc2F)c1O,5,,5,7.9,24.1,36.8,2.7,4,0.1,12.2,,16.9,1,8.3,2,23.7,1
CCN(CC)Cc1cc(Nc2ccnc3cc(Cl)ccc23)cc(-c2ccc(SC)cc2)c1O,2,19.2,,0.5,10,13.6,0.1,4,0.5,6.7,25.3,9.1,,1.3,,151,
CCN(CC)Cc1cc(Nc2ccnc3cc(Cl)ccc23)cc(-c2ccc(C)cc2)c1O,,9.7,,0.4,6.5,20.5,0.4,,0.4,3.3,14.5,4.5,,1.6,,1530,
CN(C)Cc1cc(Nc2ccnc3cc(Cl)ccc23)cc(-c2ccc(Cl)cc2)c1O,1,,5,14.2,45.4,18.7,6,1,1.2,36.8,14.4,18.8,4,20.4,4,6.2,3

# Reference: ChEMBL document CHEMBL1123290, “Synthesis, antimalarial activity, and quantitative structure-activity relationships of tebuquine and a series of related 5-[(7-chloro-4-quinolinyl)amino]-3-[(alkylamino)methyl] [1,1'-biphenyl]-2-ols and N omega-oxides” (1986)
